Assay [1] deals with Cytoplasmic tyrosine-protein kinase BMX (Homo sapiens) (UniProt P51813). Briefly: Inhibition of BMX (unknown origin) assessed as remaining activity at 1 uM by Kinome scan method relative to control. In short, it runs like this: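 Active-site-dependent competition-binding (KINOMEscan) panel of 468 kinases, test compound at 1 μM (from a 10 mM DMSO stock). Read-out is ctrl% = (test signal − positive control signal)/(negative control signal − positive control signal) × 100. DMSO is the negative control (100%) and a control compound is the positive control (0%). Lower ctrl% means tighter binding.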

Assay [2] relates to Phosphatidylinositol 4,5-bisphosphate 3-kinase catalytic subunit alpha isoform (Homo sapiens), P42336 [H1047L]. Briefly: Inhibition of PIK3CA H1047L mutant (unknown origin) assessed as remaining activity at 1 uM by Kinome scan method relative to control.
Assay [3] has as its target Serine/threonine-protein kinase MARK2 (Homo sapiens) (UniProt Q7KZI7). Briefly: Inhibition of MARK2 (unknown origin) assessed as remaining activity at 1 uM by Kinome scan method relative to control.
Assay [4] concerns the target Serine/threonine-protein kinase OSR1 (Homo sapiens) (UniProt O95747). As to the kind of experiment: Inhibition of OSR1 (unknown origin) assessed as remaining activity at 1 uM by Kinome scan method relative to control.
Assay [5] has as its target T1, Serine/threonine-protein kinase 4 (Homo sapiens, UniProt Q13043).
T1 sequence (Q13043 whole entry): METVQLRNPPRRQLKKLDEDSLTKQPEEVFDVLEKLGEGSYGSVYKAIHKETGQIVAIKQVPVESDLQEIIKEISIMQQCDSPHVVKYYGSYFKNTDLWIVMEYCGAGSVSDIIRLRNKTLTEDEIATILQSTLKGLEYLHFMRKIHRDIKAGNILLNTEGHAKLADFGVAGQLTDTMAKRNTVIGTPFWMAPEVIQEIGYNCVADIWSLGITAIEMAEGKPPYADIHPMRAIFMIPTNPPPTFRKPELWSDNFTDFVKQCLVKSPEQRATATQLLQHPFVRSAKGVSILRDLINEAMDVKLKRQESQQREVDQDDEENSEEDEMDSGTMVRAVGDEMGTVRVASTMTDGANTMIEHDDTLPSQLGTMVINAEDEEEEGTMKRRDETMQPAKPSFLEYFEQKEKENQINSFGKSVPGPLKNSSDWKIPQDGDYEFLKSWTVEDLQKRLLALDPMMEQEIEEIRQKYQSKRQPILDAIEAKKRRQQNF

The subject of assay [6] is Receptor-type tyrosine-protein kinase FLT3 (Homo sapiens), P36888 [R834Q]. Briefly: Inhibition of FLT3 R834Q mutant (unknown origin) assessed as remaining activity at 1 uM by Kinome scan method relative to control.
The target in assay [7] is Hepatocyte growth factor receptor (Homo sapiens) (UniProt P08581). Briefly: Inhibition of MET (unknown origin) assessed as remaining activity at 1 uM by Kinome scan method relative to control.
Hepatocyte growth factor receptor (Homo sapiens), sequence (P08581 whole entry): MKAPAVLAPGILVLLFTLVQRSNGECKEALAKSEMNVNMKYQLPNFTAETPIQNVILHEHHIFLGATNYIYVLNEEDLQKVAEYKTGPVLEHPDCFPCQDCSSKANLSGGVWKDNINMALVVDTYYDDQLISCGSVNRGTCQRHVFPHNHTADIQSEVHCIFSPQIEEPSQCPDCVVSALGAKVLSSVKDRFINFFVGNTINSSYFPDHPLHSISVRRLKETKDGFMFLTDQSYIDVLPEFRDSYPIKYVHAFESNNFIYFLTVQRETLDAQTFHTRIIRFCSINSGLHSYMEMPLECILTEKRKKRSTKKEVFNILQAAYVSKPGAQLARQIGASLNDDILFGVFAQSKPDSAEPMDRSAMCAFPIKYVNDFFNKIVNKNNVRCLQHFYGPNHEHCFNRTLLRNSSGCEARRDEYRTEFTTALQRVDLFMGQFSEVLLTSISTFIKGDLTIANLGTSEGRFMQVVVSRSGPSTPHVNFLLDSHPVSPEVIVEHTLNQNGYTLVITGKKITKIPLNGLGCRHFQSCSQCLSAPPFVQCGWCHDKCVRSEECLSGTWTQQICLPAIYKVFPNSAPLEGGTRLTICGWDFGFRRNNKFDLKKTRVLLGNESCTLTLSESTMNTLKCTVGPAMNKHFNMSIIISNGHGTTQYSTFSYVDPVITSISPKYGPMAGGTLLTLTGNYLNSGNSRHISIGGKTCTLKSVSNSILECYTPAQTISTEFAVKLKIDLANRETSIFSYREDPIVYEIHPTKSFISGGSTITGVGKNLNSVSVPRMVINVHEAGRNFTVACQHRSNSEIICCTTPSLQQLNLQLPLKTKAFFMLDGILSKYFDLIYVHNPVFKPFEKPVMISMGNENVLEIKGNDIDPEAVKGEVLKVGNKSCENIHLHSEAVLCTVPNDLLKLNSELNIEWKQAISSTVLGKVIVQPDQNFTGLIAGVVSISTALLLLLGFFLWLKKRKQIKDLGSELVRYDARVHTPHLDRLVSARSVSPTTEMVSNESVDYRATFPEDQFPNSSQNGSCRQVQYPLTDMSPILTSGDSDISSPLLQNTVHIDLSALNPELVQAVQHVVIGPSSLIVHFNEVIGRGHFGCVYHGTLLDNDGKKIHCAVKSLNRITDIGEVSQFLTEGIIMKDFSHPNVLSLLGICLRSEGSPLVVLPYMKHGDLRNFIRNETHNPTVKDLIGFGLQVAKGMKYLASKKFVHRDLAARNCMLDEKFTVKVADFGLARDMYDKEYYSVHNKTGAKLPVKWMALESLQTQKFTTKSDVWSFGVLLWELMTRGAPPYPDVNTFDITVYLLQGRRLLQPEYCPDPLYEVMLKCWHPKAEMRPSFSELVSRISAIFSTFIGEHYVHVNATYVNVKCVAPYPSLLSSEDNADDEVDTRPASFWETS
In another assay the test system is Mus musculus. As to the kind of experiment: Protection against APAP induced liver injury in mouse assessed as cell death at 1 mg/kg, ip administered at 1.5 hrs in the presence of NAC relative to control. It counts as functional.
The target of assay [8] is Death-associated protein kinase 3 (Homo sapiens) (UniProt O43293). Briefly: Inhibition of DAPK3 (unknown origin) assessed as remaining activity at 1 uM by Kinome scan method relative to control. In short, it runs like this: (§1)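 Active-site-dependent competition-binding profiling (KINOMEscan) at 1 μM against a 468-kinase panel; compound supplied from a 10 mM DMSO stock. Read-out is ctrl% = (test signal − positive control signal)/(negative control signal − positive control signal) × 100. DMSO is the negative control (100%) and a control compound the positive control (0%). Lower ctrl% means tighter binding.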
Death-associated protein kinase 3 (Homo sapiens), sequence (O43293 whole entry, looked up): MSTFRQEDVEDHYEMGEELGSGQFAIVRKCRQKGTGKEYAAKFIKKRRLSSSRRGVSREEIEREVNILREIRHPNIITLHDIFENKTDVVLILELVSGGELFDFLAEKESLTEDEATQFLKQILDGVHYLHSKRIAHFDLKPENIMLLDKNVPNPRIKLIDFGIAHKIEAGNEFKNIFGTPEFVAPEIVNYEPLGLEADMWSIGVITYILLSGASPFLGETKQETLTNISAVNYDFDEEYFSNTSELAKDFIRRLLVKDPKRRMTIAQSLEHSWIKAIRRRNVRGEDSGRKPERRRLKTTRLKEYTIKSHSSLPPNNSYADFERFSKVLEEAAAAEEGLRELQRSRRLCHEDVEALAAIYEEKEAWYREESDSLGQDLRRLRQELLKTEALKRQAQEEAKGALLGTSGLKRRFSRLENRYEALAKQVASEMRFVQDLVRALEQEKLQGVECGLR

The target of assay [9] is Dual specificity protein kinase CLK2 (Homo sapiens) (UniProt P49760). Briefly: Inhibition of CLK2 (unknown origin) assessed as remaining activity at 1 uM by Kinome scan method relative to control. In outline: as §1
Dual specificity protein kinase CLK2 (Homo sapiens), sequence (P49760 whole entry, looked up): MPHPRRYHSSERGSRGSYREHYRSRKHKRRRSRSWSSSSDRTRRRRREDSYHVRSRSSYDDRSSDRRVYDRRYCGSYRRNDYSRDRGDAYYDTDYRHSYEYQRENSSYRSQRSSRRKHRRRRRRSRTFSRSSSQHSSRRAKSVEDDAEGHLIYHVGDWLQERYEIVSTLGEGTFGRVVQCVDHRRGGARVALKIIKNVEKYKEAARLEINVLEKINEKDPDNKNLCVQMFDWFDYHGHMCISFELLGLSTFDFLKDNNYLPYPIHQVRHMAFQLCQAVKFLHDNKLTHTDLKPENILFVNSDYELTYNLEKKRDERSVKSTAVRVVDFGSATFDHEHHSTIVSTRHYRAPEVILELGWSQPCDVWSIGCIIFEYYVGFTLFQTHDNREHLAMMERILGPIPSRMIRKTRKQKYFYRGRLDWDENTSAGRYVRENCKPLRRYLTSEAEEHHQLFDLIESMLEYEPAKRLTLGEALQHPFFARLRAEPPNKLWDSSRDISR
Assay [10] has as its target Focal adhesion kinase 1 (Homo sapiens) (UniProt Q05397). Briefly: Inhibition of FAK (unknown origin) assessed as remaining activity at 1 uM by Kinome scan method relative to control.
In assay [11] the target is Serine/threonine-protein kinase 32A (Homo sapiens) (UniProt Q8WU08). As to the kind of experiment: Inhibition of YANK1 (unknown origin) assessed as remaining activity at 1 uM by Kinome scan method relative to control.
Serine/threonine-protein kinase 32A (Homo sapiens), sequence (Q8WU08 whole entry): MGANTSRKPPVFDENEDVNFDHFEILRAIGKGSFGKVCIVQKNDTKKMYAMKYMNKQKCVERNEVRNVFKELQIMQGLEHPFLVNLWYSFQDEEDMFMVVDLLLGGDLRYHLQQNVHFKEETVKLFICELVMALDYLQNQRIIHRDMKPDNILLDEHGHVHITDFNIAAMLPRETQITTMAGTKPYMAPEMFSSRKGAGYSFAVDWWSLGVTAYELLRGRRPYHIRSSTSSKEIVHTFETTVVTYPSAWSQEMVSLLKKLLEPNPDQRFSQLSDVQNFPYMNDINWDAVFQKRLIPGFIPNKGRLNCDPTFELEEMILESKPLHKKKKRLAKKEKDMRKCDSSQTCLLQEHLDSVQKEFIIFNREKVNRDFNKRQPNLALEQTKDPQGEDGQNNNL

Focal adhesion kinase 1 (Homo sapiens), sequence (Q05397 2-1052 limits assumed): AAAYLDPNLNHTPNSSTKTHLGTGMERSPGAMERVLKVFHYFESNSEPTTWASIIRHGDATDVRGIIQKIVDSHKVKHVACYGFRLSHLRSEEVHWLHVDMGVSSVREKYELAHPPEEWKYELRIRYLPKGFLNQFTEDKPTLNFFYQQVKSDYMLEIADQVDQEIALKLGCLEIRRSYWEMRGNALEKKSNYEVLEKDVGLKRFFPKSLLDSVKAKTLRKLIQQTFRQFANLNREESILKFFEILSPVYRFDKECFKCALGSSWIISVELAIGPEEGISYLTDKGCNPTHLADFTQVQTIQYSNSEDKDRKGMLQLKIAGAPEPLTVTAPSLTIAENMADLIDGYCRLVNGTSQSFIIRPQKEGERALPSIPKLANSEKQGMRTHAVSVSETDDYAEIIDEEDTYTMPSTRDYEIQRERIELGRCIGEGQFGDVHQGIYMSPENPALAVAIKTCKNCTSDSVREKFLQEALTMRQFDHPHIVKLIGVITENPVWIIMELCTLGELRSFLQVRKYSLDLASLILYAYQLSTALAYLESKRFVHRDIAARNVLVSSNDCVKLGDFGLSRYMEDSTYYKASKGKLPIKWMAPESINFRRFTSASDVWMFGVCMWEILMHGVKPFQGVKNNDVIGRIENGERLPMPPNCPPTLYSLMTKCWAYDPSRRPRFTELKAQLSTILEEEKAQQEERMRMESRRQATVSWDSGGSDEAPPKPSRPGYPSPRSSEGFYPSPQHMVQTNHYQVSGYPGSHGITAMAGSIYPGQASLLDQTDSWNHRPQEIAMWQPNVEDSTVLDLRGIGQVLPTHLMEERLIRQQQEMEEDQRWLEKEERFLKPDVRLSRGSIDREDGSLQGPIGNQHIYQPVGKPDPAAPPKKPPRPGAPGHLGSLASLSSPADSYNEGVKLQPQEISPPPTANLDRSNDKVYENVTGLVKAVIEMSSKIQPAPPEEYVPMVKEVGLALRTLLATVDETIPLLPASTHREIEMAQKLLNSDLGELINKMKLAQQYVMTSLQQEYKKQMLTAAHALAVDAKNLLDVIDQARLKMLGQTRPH
Serine/threonine-protein kinase MARK2 (Homo sapiens), sequence (Q7KZI7 whole entry): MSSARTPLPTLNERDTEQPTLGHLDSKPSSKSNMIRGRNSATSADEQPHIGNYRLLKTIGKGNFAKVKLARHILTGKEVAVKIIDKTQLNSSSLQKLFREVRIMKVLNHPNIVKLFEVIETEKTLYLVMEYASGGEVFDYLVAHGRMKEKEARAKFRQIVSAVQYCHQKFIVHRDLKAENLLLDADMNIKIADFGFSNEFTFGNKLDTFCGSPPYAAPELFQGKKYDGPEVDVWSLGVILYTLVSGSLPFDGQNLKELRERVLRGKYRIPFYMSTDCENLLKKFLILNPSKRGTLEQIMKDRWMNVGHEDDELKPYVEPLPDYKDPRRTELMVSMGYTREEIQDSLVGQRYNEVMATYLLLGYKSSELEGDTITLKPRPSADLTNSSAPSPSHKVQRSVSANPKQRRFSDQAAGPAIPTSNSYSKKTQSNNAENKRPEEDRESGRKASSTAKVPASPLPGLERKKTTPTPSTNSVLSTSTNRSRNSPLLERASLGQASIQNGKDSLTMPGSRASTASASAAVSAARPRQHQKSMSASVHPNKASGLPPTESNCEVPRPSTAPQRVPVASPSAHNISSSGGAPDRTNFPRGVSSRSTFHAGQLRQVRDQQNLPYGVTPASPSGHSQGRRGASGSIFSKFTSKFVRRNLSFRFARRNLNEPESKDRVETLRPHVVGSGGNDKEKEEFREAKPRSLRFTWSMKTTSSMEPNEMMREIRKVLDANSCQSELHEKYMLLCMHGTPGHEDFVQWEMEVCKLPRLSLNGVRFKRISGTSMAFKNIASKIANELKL

Take `CN1C(=O)c2sccc2N(C)c2nc(Nc3ccc(S(N)(=O)=O)cc3)ncc21`: the Activity in assay [1] came to 90%; in [2], 4.6%; in assay [3] it was 93%; in [4], 81%; in assay [6] it was 91%; in [7] it was 100%. Also, the Activity in the assay on Mus musculus was 100%; in [8], 94%; in assay [9], 71%; in assay [10], 96%; in assay [11], 100%. The IC50 (usually the concentration that gives 50% inhibition) in assay [5] was determined as 70.7 nM.

Source of the values: ChEMBL document CHEMBL5705905, “Pharmacological targeting of kinases MST1 and MST2 augments tissue repair and regeneration” (Sci Transl Med, 2016).
